Measured values taken from ChEMBL document CHEMBL5724801, “EUbOPEN Chemogenomics Library - Multiplex” (2024).
Values joined by “and” are separate entries in the source; they are usually repeats but may differ in a detail not shown here. Identical values can stand only once.

System: Fibroblast
Test: Multiplex assay against human fibroblast
Assay type: toxicity, cell-based
Procedure, shortened: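 Values for tubulin, mitochondrial-mass and membrane-permeability phenotypes are per cents of cells with healthy nuclei. These cells were identified by CellPathfinder machine-learning gating of live cells that had been stained at seeding with Hoechst33342, BioTracker Green Microtubule Cytoskeleton Dye, MitoTracker Red and Annexin V Alexa Fluor 680 and imaged on a CQ1 microscope at 37°C and 5% CO2 after compound addition. The gating first set Hoechst high-intensity objects apart from normal cells, then split normal cells into healthy, pyknosed or fragmented nuclei, and pyknosed cells into mitotic or apoptotic.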

[1] = 12 h, 1 µM, compound concentration 1 uM
[2] = 12 h, 10 µM, compound concentration 10 uM
[3] = 24 h, 1 µM, compound concentration 1 uM
[4] = 24 h, 10 µM, compound concentration 10 uM
[5] = 48 h, 1 µM, compound concentration 1 uM
[6] = 48 h, 10 µM, compound concentration 10 uM

CC/C(=C(\c1ccc(O)cc1)c1ccc(OCCN(C)C)cc1)c1ccccc1 [AFIMOXIFENE]
Population Apoptotic (%) [1]: 6.78% and 3.57%
Population Fragmented Nuclei (%) [1]: 14.83% and 6.12%
Population Healthy Nuclei (%) [1]: 56.94% and 79.59%
Population Hoechst High Intensity Objects (%) [1]: 0%
Population Membrane Permeable-Phenotype (%) [1]: 2.52% and 2.56%
Population Mitochondria Different-Phenotype (%) [1]: 7.56% and 8.97%
Population Mitotic Cells (%) [1]: 93.22% and 96.43%
Population Normal (%) [1]: 100%
Population Pyknosed Nuclei (%) [1]: 28.23% and 14.29%
Population Tubulin-Different-Phenotype (%) [1]: 14.29% and 22.44%
Total Cell Count [1]: 209 and 196
Population Fragmented Nuclei (%) [2]: 14.55% and 7.74%
Population Healthy Nuclei (%) [2]: 54.55% and 72.76%
Population Hoechst High Intensity Objects (%) [2]: 0%
Population Membrane Permeable-Phenotype (%) [2]: 3.33% and 2.55%
Population Mitochondria Different-Phenotype (%) [2]: 25.56% and 23.83%
Population Mitotic Cells (%) [2]: 94.12% and 80.95%
Population Normal (%) [2]: 100%
Population Pyknosed Nuclei (%) [2]: 30.91% and 19.5%
Population Tubulin-Different-Phenotype (%) [2]: 54.44% and 66.38%
Total Cell Count [2]: 165 and 323
Population Apoptotic (%) [3]: 8.77% and 18.75%
Population Fragmented Nuclei (%) [3]: 10.78% and 8.21%
Population Healthy Nuclei (%) [3]: 64.66% and 83.59%
Population Hoechst High Intensity Objects (%) [3]: 0%
Population Membrane Permeable-Phenotype (%) [3]: 4% and 2.45%
Population Mitochondria Different-Phenotype (%) [3]: 6.67% and 9.82%
Population Mitotic Cells (%) [3]: 91.23% and 81.25%
Population Normal (%) [3]: 100%
Population Pyknosed Nuclei (%) [3]: 24.57% and 8.21%
Population Tubulin-Different-Phenotype (%) [3]: 18% and 23.31%
Total Cell Count [3]: 232 and 195
Population Apoptotic (%) [4]: 17.65% and 48.31%
Population Fragmented Nuclei (%) [4]: 12.57%
Population Healthy Nuclei (%) [4]: 50.27% and 67.6%
Population Hoechst High Intensity Objects (%) [4]: 0%
Population Membrane Permeable-Phenotype (%) [4]: 3.26% and 2.76%
Population Mitochondria Different-Phenotype (%) [4]: 29.35% and 27.19%
Population Mitotic Cells (%) [4]: 82.35% and 51.69%
Population Normal (%) [4]: 100%
Population Pyknosed Nuclei (%) [4]: 37.16% and 27.73%
Population Tubulin-Different-Phenotype (%) [4]: 70.65% and 79.72%
Total Cell Count [4]: 183 and 321
Population Fragmented Nuclei (%) [5]: 9.52% and 11.27%
Population Healthy Nuclei (%) [5]: 83.67% and 81.69%
Population Hoechst High Intensity Objects (%) [5]: 0%
Population Membrane Permeable-Phenotype (%) [5]: 1.22% and 2.3%
Population Mitochondria Different-Phenotype (%) [5]: 9.35% and 5.17%
Population Mitotic Cells (%) [5]: 95% and 73.33%
Population Normal (%) [5]: 100%
Population Pyknosed Nuclei (%) [5]: 6.8% and 7.04%
Population Tubulin-Different-Phenotype (%) [5]: 8.94% and 25.86%
Total Cell Count [5]: 294 and 213
Population Apoptotic (%) [6]: 28.57% and 43.14%
Population Healthy Nuclei (%) [6]: 71.37% and 80.49%
Population Hoechst High Intensity Objects (%) [6]: 0%
Population Membrane Permeable-Phenotype (%) [6]: 4.71%
Population Mitochondria Different-Phenotype (%) [6]: 13.37% and 7.41%
Population Mitotic Cells (%) [6]: 71.43% and 56.86%
Population Normal (%) [6]: 100%
Population Pyknosed Nuclei (%) [6]: 8.71% and 13.82%
Population Tubulin-Different-Phenotype (%) [6]: 49.42% and 76.77%
Total Cell Count [6]: 241 and 369

O=c1cccc2n1C[C@@H]1CNC[C@H]2C1 [CYTISINICLINE]
Population Apoptotic (%) [1]: 5.66% and 13.33%
Population Fragmented Nuclei (%) [1]: 10.05% and 5.19%
Population Healthy Nuclei (%) [1]: 61.9% and 75.32%
Population Hoechst High Intensity Objects (%) [1]: 0%
Population Membrane Permeable-Phenotype (%) [1]: 4.27% and 5.17%
Population Mitochondria Different-Phenotype (%) [1]: 5.98% and 6.9%
Population Mitotic Cells (%) [1]: 94.34% and 86.67%
Population Normal (%) [1]: 100%
Population Pyknosed Nuclei (%) [1]: 28.04% and 19.48%
Population Tubulin-Different-Phenotype (%) [1]: 11.11% and 12.93%
Total Cell Count [1]: 189 and 154
Population Apoptotic (%) [2]: 15.38% and 16.67%
Population Fragmented Nuclei (%) [2]: 13.5% and 4.41%
Population Healthy Nuclei (%) [2]: 62.58% and 80.88%
Population Hoechst High Intensity Objects (%) [2]: 0%
Population Membrane Permeable-Phenotype (%) [2]: 11.76% and 2.42%
Population Mitochondria Different-Phenotype (%) [2]: 9.8% and 7.27%
Population Mitotic Cells (%) [2]: 84.62% and 83.33%
Population Normal (%) [2]: 100%
Population Pyknosed Nuclei (%) [2]: 23.93% and 14.71%
Population Tubulin-Different-Phenotype (%) [2]: 20.59% and 20.61%
Total Cell Count [2]: 163 and 204
Population Apoptotic (%) [3]: 10.81% and 26.67%
Population Fragmented Nuclei (%) [3]: 10.86% and 6.41%
Population Healthy Nuclei (%) [3]: 72.4% and 83.97%
Population Hoechst High Intensity Objects (%) [3]: 0%
Population Membrane Permeable-Phenotype (%) [3]: 3.12% and 3.05%
Population Mitochondria Different-Phenotype (%) [3]: 4.38% and 3.82%
Population Mitotic Cells (%) [3]: 89.19% and 73.33%
Population Normal (%) [3]: 100%
Population Pyknosed Nuclei (%) [3]: 16.74% and 9.62%
Population Tubulin-Different-Phenotype (%) [3]: 13.12% and 12.21%
Total Cell Count [3]: 221 and 156
Population Apoptotic (%) [4]: 8% and 22.22%
Population Fragmented Nuclei (%) [4]: 9.26% and 6.16%
Population Healthy Nuclei (%) [4]: 75.31% and 85.31%
Population Hoechst High Intensity Objects (%) [4]: 0%
Population Membrane Permeable-Phenotype (%) [4]: 6.56% and 4.44%
Population Mitochondria Different-Phenotype (%) [4]: 5.74% and 5%
Population Mitotic Cells (%) [4]: 92% and 77.78%
Population Normal (%) [4]: 100%
Population Pyknosed Nuclei (%) [4]: 15.43% and 8.53%
Population Tubulin-Different-Phenotype (%) [4]: 20.49% and 23.33%
Total Cell Count [4]: 162 and 211
Population Apoptotic (%) [5]: 26.67% and 22.22%
Population Fragmented Nuclei (%) [5]: 7.5% and 5.23%
Population Healthy Nuclei (%) [5]: 86.25% and 83.01%
Population Hoechst High Intensity Objects (%) [5]: 0%
Population Membrane Permeable-Phenotype (%) [5]: 0.48% and 1.57%
Population Mitotic Cells (%) [5]: 73.33% and 77.78%
Population Normal (%) [5]: 100%
Population Pyknosed Nuclei (%) [5]: 6.25% and 11.76%
Population Tubulin-Different-Phenotype (%) [5]: 3.38% and 7.09%
Total Cell Count [5]: 240 and 153
Population Apoptotic (%) [6]: 62.5% and 28.57%
Population Fragmented Nuclei (%) [6]: 8.67% and 8.44%
Population Healthy Nuclei (%) [6]: 87.24% and 85.65%
Population Hoechst High Intensity Objects (%) [6]: 0%
Population Membrane Permeable-Phenotype (%) [6]: 0% and 2.46%
Population Mitotic Cells (%) [6]: 37.5% and 71.43%
Population Normal (%) [6]: 100%
Population Pyknosed Nuclei (%) [6]: 4.08% and 5.91%
Population Tubulin-Different-Phenotype (%) [6]: 8.19% and 18.72%
Total Cell Count [6]: 196 and 237
